Several values for one entry are separate records, joined by “and”; a condition that tells them apart may be missing. Equal entries are not always repeated.
Columns and labels:
[1] = system: human stem-cell-derived motor neurons carrying the ALS-causing SOD1^A4V mutation; experiment: Motor neuron CPA survival assay, SOD1^A4V ALS motor neurons
MLK1 = MLK1 (Homo sapiens, UniProt P80192); experiment: Cell-free radiolabeled ATP kinase assay; format: biochemical; conditions: single concentration
Outline: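 MLK1 radiometric HotSpot assay: recombinant kinase and substrate at 25°C with ATP plus 33P-ATP at 10 μM final, 120 min, spotted on P81 paper and washed. Single-dose panel run at 0.1 μM; IC50 series for MLK1 spanned 0.002–1 μM in 2-fold steps. Read-out is % remaining activity versus DMSO.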

MLK3 = MLK3 (Homo sapiens, UniProt Q16584); experiment: Cell-free radiolabeled ATP kinase assay; format: biochemical; conditions: for activity at MLK3: single concentration, cell-free
Chain of MLK3 (Q16584 whole entry): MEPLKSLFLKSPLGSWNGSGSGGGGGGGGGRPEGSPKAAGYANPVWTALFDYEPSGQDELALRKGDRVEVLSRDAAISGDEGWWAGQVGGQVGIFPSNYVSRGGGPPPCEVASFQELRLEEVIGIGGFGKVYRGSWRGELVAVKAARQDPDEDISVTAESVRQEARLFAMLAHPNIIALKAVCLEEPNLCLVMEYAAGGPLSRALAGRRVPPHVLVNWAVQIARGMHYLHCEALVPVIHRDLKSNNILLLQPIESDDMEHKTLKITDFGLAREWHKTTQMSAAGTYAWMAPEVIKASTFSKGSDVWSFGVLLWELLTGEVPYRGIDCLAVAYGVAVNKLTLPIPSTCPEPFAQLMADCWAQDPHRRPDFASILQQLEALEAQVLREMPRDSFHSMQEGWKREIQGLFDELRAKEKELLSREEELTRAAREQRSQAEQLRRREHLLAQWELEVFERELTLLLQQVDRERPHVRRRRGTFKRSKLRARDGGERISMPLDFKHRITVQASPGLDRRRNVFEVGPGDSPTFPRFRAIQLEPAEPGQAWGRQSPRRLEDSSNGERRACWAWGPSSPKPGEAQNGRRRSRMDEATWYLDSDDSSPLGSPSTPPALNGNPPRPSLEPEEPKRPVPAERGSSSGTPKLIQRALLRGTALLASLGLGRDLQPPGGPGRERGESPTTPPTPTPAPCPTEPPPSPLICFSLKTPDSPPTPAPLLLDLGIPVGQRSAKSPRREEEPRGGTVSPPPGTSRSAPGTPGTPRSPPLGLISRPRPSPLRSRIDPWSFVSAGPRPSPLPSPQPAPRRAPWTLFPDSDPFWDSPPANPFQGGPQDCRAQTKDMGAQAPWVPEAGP

[2] = system: TNFα release in LPS-stimulated mouse N9 microglial cells; experiment: TNFα ELISA in LPS-stimulated N9 microglia; format: cell-based; conditions: for EC50: Mus musculus, N9, 24 h, read-out: EC50 for decrease of TNFα secretion
Outline: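 N9 mouse microglia were plated at 8000 cells/well on gelatin in DMEM/10% FBS. At 24 h, cells were treated with LPS (E. coli O111:B4) plus test compound at stated concentrations. 24 h later, medium TNFα was measured by ELISA (A450, 540 nm correction). Viability of remaining cells was checked by AlamarBlue, 4 h at 37°C. n = 2 wells; means ± SEM.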

HGK [3] = target: HGK (Homo sapiens, UniProt O95819); experiment: Cell-free radiolabeled ATP kinase assay; format: biochemical
Chain of HGK (Homo sapiens, UniProt O95819) (O95819 whole entry): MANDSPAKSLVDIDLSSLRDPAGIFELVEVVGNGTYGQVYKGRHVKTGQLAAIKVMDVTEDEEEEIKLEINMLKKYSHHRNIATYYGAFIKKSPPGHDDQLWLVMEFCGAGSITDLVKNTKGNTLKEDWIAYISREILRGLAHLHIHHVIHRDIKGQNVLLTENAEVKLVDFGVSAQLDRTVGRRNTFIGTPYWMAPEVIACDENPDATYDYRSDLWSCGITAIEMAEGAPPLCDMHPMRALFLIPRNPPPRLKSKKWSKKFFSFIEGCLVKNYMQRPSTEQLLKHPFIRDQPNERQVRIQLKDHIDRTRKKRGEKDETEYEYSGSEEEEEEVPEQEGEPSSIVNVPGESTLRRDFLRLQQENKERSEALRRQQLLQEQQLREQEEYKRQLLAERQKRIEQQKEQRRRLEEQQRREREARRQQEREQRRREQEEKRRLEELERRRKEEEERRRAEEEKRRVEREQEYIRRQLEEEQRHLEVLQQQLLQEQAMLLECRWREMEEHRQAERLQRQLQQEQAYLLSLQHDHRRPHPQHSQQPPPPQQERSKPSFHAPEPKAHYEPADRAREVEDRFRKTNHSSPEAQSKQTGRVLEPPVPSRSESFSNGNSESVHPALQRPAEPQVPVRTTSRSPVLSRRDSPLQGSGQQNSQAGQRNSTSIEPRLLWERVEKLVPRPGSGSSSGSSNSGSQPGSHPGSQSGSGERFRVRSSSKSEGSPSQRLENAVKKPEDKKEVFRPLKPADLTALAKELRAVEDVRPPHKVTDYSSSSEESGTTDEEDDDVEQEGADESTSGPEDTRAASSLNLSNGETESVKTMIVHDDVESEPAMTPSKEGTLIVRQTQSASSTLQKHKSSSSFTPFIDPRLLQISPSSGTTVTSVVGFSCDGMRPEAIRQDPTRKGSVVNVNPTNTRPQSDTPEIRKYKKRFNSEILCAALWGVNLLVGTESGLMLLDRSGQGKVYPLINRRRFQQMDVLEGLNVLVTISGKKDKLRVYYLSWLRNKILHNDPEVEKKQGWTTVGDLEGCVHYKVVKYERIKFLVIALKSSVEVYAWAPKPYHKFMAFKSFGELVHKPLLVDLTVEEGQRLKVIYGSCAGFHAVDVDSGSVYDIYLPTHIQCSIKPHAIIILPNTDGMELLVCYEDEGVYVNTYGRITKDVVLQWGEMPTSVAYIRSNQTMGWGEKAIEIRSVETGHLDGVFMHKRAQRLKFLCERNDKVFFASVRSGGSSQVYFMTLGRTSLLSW
Outline: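 Recombinant HGK and substrate with test compound in radiometric HotSpot assay at 25°C: ATP plus 33P-ATP at 10 μM final, 120 min, then spotted on P81 filter paper and washed. IC50 from 10 concentrations, 0.0002–0.1 μM in 2-fold steps. Otherwise single concentrations were used; the 371-kinase panel was run at 0.1 μM. Activity is % remaining versus DMSO alone.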

[4] = system: kinases assayed in cell-free conditions; experiment: Kinase selectivity score from published cell-free panels; format: biochemical
[5] = system: motor neurons differentiated from human induced pluripotent stem cells derived from a healthy patient; experiment: Motor neuron CPA survival assay, healthy-patient iPSC-derived motor neurons; format: cell-based; conditions: CPA-treated healthy human motor neurons, 72 h
[6] = In vivo pharmacokinetics, IP injection or oral gavage; parameters: species or system mouse; conditions: for Brain AUC / Brain mean Cmax / Kp at 3 h / Cmax: mouse; for Brain AUC / Brain mean Cmax: ± SEM; for Kp at 3 h / Cmax: male, B6SJLF1/J; for Kp at 3 h: brain and plasma; for Cmax: plasma
Outline: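 Dosing solution: DMSO stock diluted to 2 mg/mL in 40% PEG-400 plus 55% of a 20% hydroxypropyl-β-cyclodextrin solution. Given at 10 mg/kg IP or by oral gavage to 8-week-old male wild-type B6SJLF1/J mice, n = 3 per route per time point. At 15 min, 3, 8 or 24 h: trunk blood (EDTA 50 mM final, plasma) and fresh brain taken. Analysed by LC-MS against calibration curves; means ± SEM.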

JNK pathway = experiment: Western blots of JNK pathway in CPA-treated motor neurons; format: cell-based, mouse; conditions: western blot
Outline: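 Day-6 embryoid bodies from mouse ES cells (HB9::GFP reporter, human SOD1 transgene; RA 1 μM + SAG 0.5 μM) were given CPA 10 μM plus test compound 0.5 μM for 4 h, then lysed in HEPES/Triton/SDS buffer. Immunoblots used phospho-JNK (Thr183/Tyr185), phospho-c-Jun (Ser63), phospho-MKK4 (Ser257), total proteins and cleaved caspase 3 at 1:1000, with GAPDH at 1:3000. Signals normalised to GAPDH, phospho to total, and expressed as % of CPA; n = 2 differentiations; unpaired two-tailed t-tests.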

[7] = system: CPA-treated motor neurons; experiment: CPA-treated motor neurons, PKC/ABL inhibitors; format: cell-based; conditions: data not shown
[8] = ref Goodfellow et al. (2013); cited from earlier work
HGK [9] = conditions: 1 μM; ref Goodfellow et al., 2013; cited from earlier work
[10] = system: HIV-mediated microgliosis in the brain; conditions: mice, ref Marker et al. (2013), cited from earlier work
SOD1^G93A mutant rats = conditions: late-stage SOD1^G93A mutant rats; ref Trias et al., 2016; cited from earlier work
[11] = ref Tang et al., 2012; cited from earlier work
[12] = system: mouse stem cell-derived motor neurons; conditions: CPA-treated; ref Thams et al., 2019; cited from earlier work
[13] = CPA-treated SOD1^A4V motor neurons
[14] = CPA 10 μM + compound 0.5 μM, 4 h

Chain of MLK1 (P80192 whole entry): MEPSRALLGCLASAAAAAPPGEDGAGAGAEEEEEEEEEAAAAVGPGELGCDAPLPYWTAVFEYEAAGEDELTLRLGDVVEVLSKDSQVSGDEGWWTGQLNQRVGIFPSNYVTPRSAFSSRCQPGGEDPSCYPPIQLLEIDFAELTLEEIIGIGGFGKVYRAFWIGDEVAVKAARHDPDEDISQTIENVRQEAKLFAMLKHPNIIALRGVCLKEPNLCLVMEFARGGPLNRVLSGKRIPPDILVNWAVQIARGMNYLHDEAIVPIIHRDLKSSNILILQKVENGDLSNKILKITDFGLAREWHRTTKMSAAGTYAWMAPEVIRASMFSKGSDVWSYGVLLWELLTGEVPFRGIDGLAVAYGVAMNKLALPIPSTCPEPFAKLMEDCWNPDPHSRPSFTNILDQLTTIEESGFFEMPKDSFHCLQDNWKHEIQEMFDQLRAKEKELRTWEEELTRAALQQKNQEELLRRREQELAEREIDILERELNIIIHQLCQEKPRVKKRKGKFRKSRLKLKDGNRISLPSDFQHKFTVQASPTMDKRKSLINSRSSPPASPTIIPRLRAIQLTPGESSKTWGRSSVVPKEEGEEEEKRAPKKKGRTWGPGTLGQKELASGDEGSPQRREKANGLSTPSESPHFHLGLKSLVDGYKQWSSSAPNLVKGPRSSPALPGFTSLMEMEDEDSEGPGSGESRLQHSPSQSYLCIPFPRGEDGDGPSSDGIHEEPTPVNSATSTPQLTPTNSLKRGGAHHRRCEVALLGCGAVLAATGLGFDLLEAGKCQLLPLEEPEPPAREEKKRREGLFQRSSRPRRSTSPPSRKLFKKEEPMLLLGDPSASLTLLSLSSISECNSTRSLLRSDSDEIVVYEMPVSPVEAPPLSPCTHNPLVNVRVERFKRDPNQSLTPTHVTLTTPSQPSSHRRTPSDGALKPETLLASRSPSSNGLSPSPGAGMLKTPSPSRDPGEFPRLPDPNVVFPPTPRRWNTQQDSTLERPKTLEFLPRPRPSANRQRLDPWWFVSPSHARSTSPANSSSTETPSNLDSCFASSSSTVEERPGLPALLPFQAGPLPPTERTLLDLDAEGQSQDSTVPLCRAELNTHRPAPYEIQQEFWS

SMILES: CN1CC2CCC(C1)N2Cc1ccc(-c2cnc3[nH]cc(-c4cccc5[nH]ncc45)c3c2)cc1 [12e, 4-(5-(4-((3-Methyl-3,8-diazabicyclo[3.2.1]octan-8-yl)methyl)phenyl)-1H-pyrrolo[2,3-b]pyridin-3-yl)-1H-indazole]
- neuroprotection in CPA survival assay [1, 13]: highly neuroprotective
- inhibition of MLK1 (MLK1): inability to inhibit MLK3 and MLK1
- activity at MLK3 (MLK3): little activity at MLK3
- effect on TNFα release at 0.5 μM ([2]; 0.5 μM, LPS-stimulated N9 microglia): did not inhibit TNFα release
- effect on TNFα levels ([2]; LPS-stimulated N9 microglia): did not significantly decrease TNFα levels
- inhibition of HGK activity (HGK [3]; single concentration, cell-free): strongly inhibited HGK activity

SMILES: Nc1ncc(C(=O)NC2CN(C(=O)C3CC3)C2)c2ccc(-c3cccc(F)c3)nc12 [GNE-495]
- selectivity score (kinases with <20% activity remaining / total kinases assayed) ([4]; 1 μM, cell-free, calculated from published data, ref Ndubaku et al., 2015): 0.01
- rescue of CPA toxicity / neuroprotection [5]: neuroprotective

SMILES: OCCN1CCN(Cc2ccc(-c3cnc4[nH]cc(-c5cccc(Cl)c5)c4c3)cc2)CC1 [Prostetin/12k, 2-(4-(4-(3-(3-Chlorophenyl)-1H-pyrrolo[2,3-b]pyridin-5-yl)benzyl)piperazin-1-yl)ethan-1-ol]
- concentration at which maximum efficacy (Emax) was observed [1, 13]: 0.5 µM
- EC50 ([1]; Homo sapiens, Neuron, 72 h, read-out: EC50 in motor neuron survival assay): 100 nM
- Brain AUC ([6]; 10 mg/kg IP): 11570 (±1655) μg/L•h
- Brain mean Cmax ([6]; 10 mg/kg IP): 1162 (±91.99) μg/kg
- Brain AUC ([6]; 10 mg/kg OG): 8429 (±1458) μg/L•h
- Brain mean Cmax ([6]; 10 mg/kg OG): 658.9 (±257.7) μg/kg
- brain Cmax ([6]; IP-injected animals, 10 mg/kg): 1162 ng/g and 2.60 μM
- Kp at 3 h ([6]; ip, 10 mg/kg): 3
- Kp at 3 h ([6]; oral, 10 mg/kg): 3.3
- Cmax ([6]; ip, 10 mg/kg): 454 ng/mL
- Cmax ([6]; po, 10 mg/kg): 184 ng/mL
- inhibition of JNK pathway components (JNK pathway; Fig. S2): effectively inhibit the same JNK pathway components as compound 1
- activity at MLK3 (MLK3): slightly decreased inhibition of MLK3
- concentrations that significantly attenuated TNFα release ([2]; LPS-stimulated N9 microglia): ≥ 0.5 µM
- EC50 [2]: ~470 nM
- potency relative to compound 1 (fold less potent) ([2]; suppression of TNFα release): ~ 5 x
- IC50 (HGK [3]): 0.3 nM

SMILES: CS(=O)(=O)O.Cn1cc(C2=C(c3cn(CCCSC(=N)N)c4ccccc34)C(=O)NC2=O)c2ccccc21 [Ro-318220 mesylate]
- protection of CPA-treated motor neurons [7]: mildly protective

SMILES: COc1cc(Nc2c(C#N)cnc3cc(OCCCN4CCN(C)CC4)c(OC)cc23)c(Cl)cc1Cl [bosutinib]
- protection of CPA-treated motor neurons [7]: mildly protective

SMILES: CN1CCN(Cc2ccc(-c3cnc4[nH]cc(-c5ccc6[nH]ccc6c5)c4c3)cc2)CC1 [compound 1, 3-(1H-Indol-5-yl)-5-(4-((4-methylpiperazin-1-yl)methyl)phenyl)-1H-pyrrolo[2,3-b]pyridine, reference compound]
- bioavailability (%F) as measured in the plasma [8]: 41
- maximum motor neuron survival compared to untreated controls ([1]; CPA 33 μM, 72 h, CPA alone ~10%): 102%
- concentration at which maximum efficacy (Emax) was observed [1, 13]: 1 µM
- inhibition of HGK activity (HGK [9]): > 99%
- Brain AUC ([6]; 10 mg/kg IP): 1568 (±147.1) μg/L•h
- Brain mean Cmax ([6]; 10 mg/kg IP): 208.8 (±10.21) μg/kg
- Brain AUC ([6]; 10 mg/kg OG): 567.2 (±110.5) μg/L•h
- Brain mean Cmax ([6]; 10 mg/kg OG): 83.35 (±21.40) μg/kg
- Kp at 3 h ([6]; ip, 10 mg/kg): 0.23
- Kp at 3 h ([6]; oral, 10 mg/kg): 0.19
- Cmax ([6]; ip, 10 mg/kg): 972 ng/mL
- Cmax ([6]; po, 10 mg/kg): 476 ng/mL
- effect on HIV-mediated microgliosis in the brain ([10]; IP 10 mg/kg twice a day for 28 days): attenuate Human Immunodeficiency Virus (HIV)-mediated microgliosis
- tolerability over long-term dosing [10]: well-tolerated
- selectivity score (kinases with <20% activity remaining / total kinases assayed) ([4]; similar conditions, based on data from ref Goodfellow et al. (2013)): 0.36
- JNK activation (phospho-JNK Thr183/Tyr185) compared to CPA alone (JNK pathway; [14]): significantly decreased JNK activation
- phosphorylation of MKK4 at Ser257 (JNK pathway; [14]): attenuated the phosphorylation
- rescue of CPA toxicity / neuroprotection [5]: neuroprotective
- IC50 (MLK3): 18.6 nM
- EC50 [2]: 200 nM
- IC50 (HGK [3]): 5.93 nM

SMILES: Cc1ccc(NC(=O)c2ccc(CN3CCN(C)CC3)cc2)cc1Nc1nc(-c2cccnc2)cs1 [masitinib]
- effect on microgliosis and disease progression (SOD1^G93A mutant rats): attenuate microgliosis and slow disease progression

SMILES: CCN(CC)CCNC(=O)c1c(C)[nH]c(/C=C2\C(=O)Nc3ccc(F)cc32)c1C [sunitinib]
- blood-brain barrier crossing [11]: does not readily cross the blood-brain barrier
- protection of motor neurons from ER stress [12]: protect motor neurons from ER stress
